Active and inactive are the calls of the source. The rule behind the calls is not given here.
Legend:
[1] = Selectivity ratio of IC50 for human HEK293 cells to IC50 for human HT29 cells; format: ADME, cell-based; conditions: HEK293 cells versus HT29 cells, read-out: Ratio IC50
Outline: (§1)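 HT-29, MCF-7 and HEK293 cells were grown in DMEM (1 g/L glucose, 2 mM glutamine, antibiotics, amphotericin, 10% FBS). Serial dilutions of compound in DMSO were added to 5 x 10^3 cells/well for 3 days at 37 °C, 5% CO2. MTT was then added for 4 h, formazan was dissolved in 0.04 N HCl/2-propanol and read at 550 nm, in triplicate. IC50 is the 50% growth inhibition. The ratios are HEK293 IC50 over HT-29 or MCF-7 IC50.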

MCF7 = experiment: Cytotoxicity against human MCF7 cells after 3 days by MTT assay; format: functional, cell-based; conditions: MCF7, 72 h; outline: as §1
HT-29 = experiment: Cytotoxicity against human HT-29 cells after 3 days by MTT assay; format: functional, cell-based; conditions: HT-29, 72 h; outline: as §1
HEK293 = experiment: Cytotoxicity against human HEK293 cells after 3 days by MTT assay; format: cell-based; conditions: HEK293, 72 h; outline: as §1
[2] = Selectivity ratio of IC50 for human HEK293 cells to IC50 for human MCF7 cells; format: ADME, cell-based; conditions: HEK293 cells versus MCF7 cells, read-out: Ratio IC50; outline: as §1
Tubulin (Homo sapiens) [3] = biological target: T1, Tubulin (Homo sapiens) (UniProt P68371+Q9H4B7+P0DPH7+P68366+Q13509+Q71U36+P04350+Q3ZCM7+P07437+P68363+Q9BQE3+Q6PEY2+Q13885+Q9BVA1+Q9BUF5); experiment: Inhibition of purified tubulin (unknown origin) assessed as critical concentration of tubulin required to produce assembly at 25 uM after 30 mins by spectrophotometry; format: protein-complex assay
Outline: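 Calf-brain tubulin (20 µM) was incubated 30 min at 37 °C in glycerol assembly buffer (3.4 M glycerol, 10 mM sodium phosphate, 1 mM EGTA, 1 mM GTP, pH 6.5) with ligand at varying concentrations or DMSO vehicle. The critical concentration for assembly was then calculated from the processed samples. Values are averages of replicate measurements.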

Tubulin (Homo sapiens) [4] = biological target: T1, Tubulin (Homo sapiens); experiment: Inhibition of purified tubulin (unknown origin) assessed as concentration of compound in supernatant solution at 30 uM after 1 hr; format: protein-complex assay
Outline: (§2)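 In one set, mixtures stood 1 h at 37 °C and were extracted with dichloromethane. In another, microtubules were allowed to assemble and were ultracentrifuged, and the supernatant and pellet were extracted separately. Ligand in each extract was quantified against a 30 µM tubulin-free reference.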

[5] = Depolymerization of microtubule cytoskeleton in human A549 cells assessed as aberrant mitosis at 5 uM after 24 hrs by hoechst 33342-based fluorescence microscopy; format: cell-based
Outline: (§3)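 A549 cells were cultured overnight on 12 mm round coverslips, then incubated 24 h with ligand or DMSO vehicle. Cells were permeabilized with Triton X-100 and fixed with 3.7% formaldehyde. Microtubules were stained with DM1A anti-α-tubulin monoclonal antibody and DNA with Hoechst 33342, then examined by epifluorescence microscopy with a cooled CCD camera.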

Tubulin (Homo sapiens) [6] = biological target: T1, Tubulin (Homo sapiens); experiment: Inhibition of purified tubulin (unknown origin) assessed as concentration of compound in pellet solution at 30 uM after 1 hr; format: protein-complex assay; outline: as §2
[7] = Depolymerization of microtubule cytoskeleton in human A549 cells assessed as aberrant mitosis at 10 uM after 24 hrs by hoechst 33342-based fluorescence microscopy; format: cell-based; outline: as §3
A2780 = experiment: Cytotoxicity against human A2780 cells after 24 hrs by MTT assay; format: functional, cell-based; conditions: A2780, 24 h
[8] = Depolymerization of microtubule cytoskeleton in human A549 cells assessed as DNA forming a ball without microtubules at 5 uM after 24 hrs by hoechst 33342-based fluorescence microscopy; format: cell-based; outline: as §3
[9] = Depolymerization of microtubule cytoskeleton in human A549 cells assessed as DNA forming a ball without microtubules at 10 uM after 24 hrs by hoechst 33342-based fluorescence microscopy; format: cell-based; outline: as §3
[10] = Depolymerization of microtubule cytoskeleton in human A549 cells at 1 uM after 24 hrs by hoechst 33342-based fluorescence microscopy; format: cell-based; outline: as §3
A549 [11] = experiment: Cell cycle arrest at G2/M phase in human A549 cells at 5 to 10 uM after 20 hrs; format: functional
Outline: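 A549 cells (RPMI 1640, 10% FCS, glutamine, antibiotics) were exposed to ligand or DMSO vehicle for 20 h. They were then fixed, RNase-treated and stained with propidium iodide. DNA content was measured by flow cytometry, and G2/M accumulation was read at the lowest concentration giving maximal arrest.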

Tubulin (Homo sapiens) [12] = biological target: T1, Tubulin (Homo sapiens); experiment: Inhibition of purified tubulin (unknown origin) assessed as concentration of compound in dichloromethane solvent at 30 uM after 1 hr; format: protein-complex assay; outline: as §2
[13] = Resistance factor, ratio of IC50 for human A2780AD cells to IC50 for human A2780 cells; format: functional, A2780 ADR
Outline: (§4)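 Ovarian carcinoma A2780 and its P-glycoprotein-overexpressing MDR subline A2780AD were cultured in RPMI 1640 with 10% FCS, glutamine, antibiotics and 0.25 units/mL bovine insulin. Cytotoxicity was measured by a modified MTT assay. IC50 is 50% growth inhibition, averaged over three measurements. The resistance factor is A2780AD IC50 divided by A2780 IC50.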

[14] = Cytotoxicity against human A2780AD cells after 24 hrs by MTT assay; format: functional, cell-based; conditions: A2780 ADR; outline: as §4
[15] = Depolymerization of microtubule cytoskeleton in human A549 cells at 5 uM after 24 hrs by hoechst 33342-based fluorescence microscopy; format: cell-based; outline: as §3
[16] = Depolymerization of microtubule cytoskeleton in human A549 cells assessed as aberrant mitosis at 50 nM after 24 hrs by hoechst 33342-based fluorescence microscopy; format: cell-based
Outline: (§5)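 A549 cells grown overnight on 12 mm round coverslips, then 24 h with compound or DMSO vehicle. Cells permeabilized with Triton X100 and fixed in 3.7% formaldehyde. Microtubules stained with DM1A α-tubulin monoclonal antibody, DNA with Hoechst 33342. Examined by epifluorescence microscopy with cooled CCD imaging; mitotic spindles inspected.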

A549 [17] = experiment: Cell cycle arrest at G2/M phase in human A549 cells at 50 nM after 20 hrs; format: functional, cell-based
Outline: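 A549 human lung carcinoma cells in RPMI 1640 with 10% FCS, glutamine and antibiotics, exposed for 20 h to compound or DMSO vehicle. Cells were fixed, RNase-treated and stained with propidium iodide. DNA content was measured by flow cytometry to give G2/M fraction.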

[18] = Depolymerization of microtubule cytoskeleton in human A549 cells at 50 nM after 24 hrs by hoechst 33342-based fluorescence microscopy; format: cell-based; outline: as §5
[19] = Depolymerization of microtubule cytoskeleton in human A549 cells assessed as DNA forming a ball without microtubules at 50 nM after 24 hrs by hoechst 33342-based fluorescence microscopy; format: cell-based; outline: as §5

For `COc1cc2c(c(OC)c1OC)-c1ccc(OC)c(=O)cc1[C@@H](NC(=O)CCCCCCCCCCCCCCC(=O)OCCCCC[C@@H]1CC=CC(=O)O1)CC2`, the selectivity ratio [1] was less than 0.1, the IC50 (MCF7) was 600 nM and the IC50 (HT-29) was 8000 nM. It also gave an IC50 (HEK293) of 440 nM and a selectivity ratio [2] of 0.7.

`CC(=O)O[C@@]12CO[C@@H]1C[C@H](O)[C@@]1(C)C(=O)[C@H](O)C3=C(C)[C@@H](OC(=O)[C@H](O)[C@@H](NC(=O)OC(C)(C)C)c4ccccc4)C[C@@](O)([C@@H](OC(=O)c4ccccc4)[C@H]21)C3(C)C` gave an Activity (Tubulin (Homo sapiens) [3]) of 0.9 µM.

`COc1cc2c(c(OC)c1OC)-c1ccc(OC)c(=O)cc1[C@@H](NC(=O)CCCC(=O)OCCCCC[C@@H]1CC=CC(=O)O1)CC2` showed a selectivity ratio [1] of 0.3, an Activity (Tubulin (Homo sapiens) [4]) of 18.1 µM and an IC50 (MCF7) of 700 nM. The Activity [5] was “Active”, the Activity (Tubulin (Homo sapiens) [6]) was 5.7 µM and the Activity [7] was “Active”. For the same compound, the IC50 (HT-29) was 21000 nM, the IC50 (A2780) was 500 nM and the Activity (Tubulin (Homo sapiens) [3]) was 6.6 µM. The Activity [8] was “Active”, the Activity [9] was “Active” and the Activity [10] was “Active”. For the same compound, the IC50 (HEK293) was 6000 nM, the Activity (A549 [11]) was greater than 80% and the selectivity ratio [2] was 8.7. The Activity (Tubulin (Homo sapiens) [12]) was 21.7 µM, the “Ratio IC50” value [13] was 118 and the IC50 [14] was 59000 nM.

With `COc1cc2c(c(OC)c1OC)-c1ccc(OC)c(=O)cc1[C@@H](NC(=O)CCCCCCCCCCC(=O)OCCCCC[C@H]1CC=CC(=O)O1)CC2` the selectivity ratio [1] was 0.6, the IC50 (MCF7) was 300 nM and the IC50 (HT-29) was 40000 nM. For the same compound, the IC50 (HEK293) was 24000 nM and the selectivity ratio [2] was 80.

Work on `COc1cc2c(c(OC)c1OC)-c1ccc(OC)c(=O)cc1[C@@H](NC(=O)CCCCCCC(=O)OCCCCC[C@H]1CC=CC(=O)O1)CC2` yielded a selectivity ratio [1] of less than 0.1, an IC50 (MCF7) of 12000 nM and an IC50 (HT-29) of 40000 nM. For the same compound, the IC50 (HEK293) was 700 nM and the selectivity ratio [2] was less than 0.1.

`COc1cc2c(c(OC)c1OC)-c1ccc(OC)c(=O)cc1[C@@H](NC(=O)CCCC(=O)OCCCCC[C@H]1CC=CC(=O)O1)CC2` showed a selectivity ratio [1] of less than 0.1, an IC50 (MCF7) of 19000 nM and an IC50 (HT-29) of 65000 nM. It also gave an IC50 (HEK293) of 400 nM and a selectivity ratio [2] of less than 0.1.

Compound `COc1cc2c(c(OC)c1OC)-c1ccc(OC)c(=O)cc1[C@@H](NC(=O)CCCCCCCCCCCCCCC(=O)OCCCCC[C@H]1CC=CC(=O)O1)CC2` has a selectivity ratio [1] of less than 0.1, an IC50 (MCF7) of 500 nM and an IC50 (HT-29) of 30000 nM. It also gave an IC50 (HEK293) of 500 nM and a selectivity ratio [2] of 1.

`C/C=C/C[C@H](C)[C@@H](OC)[C@@H](C)[C@H](O)C[C@H]1OC(=O)C=C[C@H]1CC` [PIRONETIN] gave a selectivity ratio [1] of 2.6, an IC50 (A2780) of 8 nM and an Activity (Tubulin (Homo sapiens) [3]) greater than 15 µM. For the same compound, the selectivity ratio [2] was 2.8, the “Ratio IC50” value [13] was 3 and the IC50 [14] was 25 nM.

`COc1cc2c(c(OC)c1OC)-c1ccc(OC)c(=O)cc1[C@@H](NC(=O)CCCCCCC(=O)OCCCCC[C@@H]1CC=CC(=O)O1)CC2` showed a selectivity ratio [1] of 1.6, an IC50 (MCF7) of 290 nM and an IC50 (HT-29) of 20000 nM. It also gave an IC50 (HEK293) of 33000 nM and a selectivity ratio [2] greater than 100.

With `COc1cc2c(c(OC)c1OC)-c1ccc(OC)c(=O)cc1[C@@H](NC(=O)CCCCCCCCCCC(=O)OCCCCC[C@@H]1CC=CC(=O)O1)CC2` the Activity [15] was “Active”, the selectivity ratio [1] was less than 0.1 and the Activity (Tubulin (Homo sapiens) [4]) was 2 µM. For the same compound, the IC50 (MCF7) was 330 nM, the Activity [5] was “Active” and the Activity (Tubulin (Homo sapiens) [6]) was 5.7 µM. For the same compound, the Activity [7] was “Active”, the IC50 (HT-29) was 18000 nM and the IC50 (A2780) was 240 nM. The Activity (Tubulin (Homo sapiens) [3]) was 6.3 µM, the Activity [8] was “Active” and the Activity [9] was “Active”. For the same compound, the IC50 (HEK293) was 1400 nM, the Activity (A549 [11]) was greater than 80% and the selectivity ratio [2] was 4.2. For the same compound, the Activity (Tubulin (Homo sapiens) [12]) was 6.9 µM, the “Ratio IC50” value [13] was 110 and the IC50 [14] was 26500 nM.

For `COc1cc2c(c(OC)c1OC)-c1ccc(OC)c(=O)cc1[C@@H](NC(C)=O)CC2` [COLCHICINE], the Activity [16] was “Active”, the Activity (A549 [17]) was “Active” and the IC50 (HT-29) was 50 nM. For the same compound, the Activity [18] was “Active”, the IC50 (HEK293) was 5 nM and the Activity [19] was “Active”. It also gave an IC50 [14] of 306 nM.
